In ChEMBL document CHEMBL1649224, “Involvement of pmrAB and phoPQ in polymyxin B adaptation and inducible resistance in non-cystic fibrosis clinical isolates of Pseudomonas aeruginosa” (2009):
Activity calls are given as the source filed them. No cut-off for these calls is given here.

Tests used:
Pseudomonas aeruginosa [1] = test: Antibacterial activity against Pseudomonas aeruginosa isolate 9BR by Etest; format: functional
Pseudomonas aeruginosa [2] = test: Antibacterial activity against Pseudomonas aeruginosa isolate 19BR by Etest; format: functional
Pseudomonas aeruginosa [3] = test: Antibacterial activity against Pseudomonas aeruginosa isolate 213BR by Etest; format: functional
Pseudomonas aeruginosa [4] = test: Antibacterial activity against Pseudomonas aeruginosa isolate 9BR by Etest in presence of beta-lactamase inhibitor Tazobactam; format: functional
Pseudomonas aeruginosa [5] = test: Antibacterial activity against Pseudomonas aeruginosa isolate 19BR by Etest in presence of beta-lactamase inhibitor Tazobactam; format: functional
Pseudomonas aeruginosa [6] = test: Antibacterial activity against Pseudomonas aeruginosa isolate 213BR by Etest in presence of beta-lactamase inhibitor Tazobactam; format: functional
Pseudomonas aeruginosa [7] = test: Antibacterial activity against Pseudomonas aeruginosa isolate 9BR assessed as lowest concentration at which no growth observed after 48 hrs by broth microdilution method; format: functional, organism-based
Pseudomonas aeruginosa [8] = test: Antibacterial activity against Pseudomonas aeruginosa isolate 19BR assessed as lowest concentration at which no growth observed after 48 hrs by broth microdilution method; format: functional, organism-based
In short: (§1)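 Broth microdilution per CLSI M7-A6/M100-S15 in cation-adjusted Mueller-Hinton broth, 37°C, 48 h; polymyxin B 0.03 to 32 μg/ml, triplicate runs per isolate. Liberal MIC read as the lowest-concentration well without visible growth; skipped wells (isolated no-growth wells below wells with growth) noted.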

Pseudomonas aeruginosa [9] = test: Antibacterial activity against Pseudomonas aeruginosa isolate 213BR assessed as lowest concentration at which no growth observed after 48 hrs by broth microdilution method; format: functional, organism-based; in short: as §1
Pseudomonas aeruginosa [10] = test: Antibacterial activity against Pseudomonas aeruginosa isolate 9BR assessed as growth after the skipped wells was observed after 48 hrs by broth microdilution method; format: functional, organism-based
Pseudomonas aeruginosa [11] = test: Antibacterial activity against Pseudomonas aeruginosa isolate 19BR assessed as growth after the skipped wells was observed after 48 hrs by broth microdilution method; format: functional, organism-based
Pseudomonas aeruginosa [12] = test: Antibacterial activity against Pseudomonas aeruginosa isolate 213BR assessed as growth after the skipped wells was observed after 48 hrs by broth microdilution method; format: functional, organism-based
Pseudomonas aeruginosa [13] = test: Antimicrobial activity against Pseudomonas aeruginosa isolate 19BR assessed as inhibition of growth at 2 ug/ml after 24 hrs; format: functional, organism-based
In short: (§2)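 Growth curves run in triplicate: overnight cultures diluted 1:20 into cation-adjusted Mueller-Hinton broth with 0, 0.125 or 2 μg/ml polymyxin B; OD600 read every 20 min for 24 h.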

Pseudomonas aeruginosa [14] = test: Antimicrobial activity against Pseudomonas aeruginosa isolate 213BR assessed as inhibition of growth at 2 ug/ml after 24 hrs; format: functional, organism-based; in short: as §2
Pseudomonas aeruginosa [15] = test: Increase in arnB gene expression in compound-resistant Pseudomonas aeruginosa isolate 9BR by quantitative PCR analysis; format: functional, organism-based
In short: (§3)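 Cells taken from MIC-plate wells at 0, 0.125 or 2 μg/ml polymyxin B, regrown in 10 ml CAMHB at the same level, shaken at 37°C to OD600 0.5. Total RNA (4 μg) reverse-transcribed; qPCR normalised to rpsL and expressed relative to PAO1 without polymyxin B. Triplicate cultures on separate days from individual MIC plates, each run at least in duplicate.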

Pseudomonas aeruginosa [16] = test: Increase in PA4773 gene expression in compound-resistant Pseudomonas aeruginosa isolate 9BR by quantitative PCR analysis; format: functional, organism-based; in short: as §3
Pseudomonas aeruginosa [17] = test: Effect on phoQ gene expression in Pseudomonas aeruginosa PAO1 at 2 ug/ml by quantitative PCR analysis; format: functional, organism-based
In short: (§4)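 Cells from MIC plate wells regrown in cation-adjusted Mueller-Hinton broth with 0, 0.125 or 2 μg/ml polymyxin B at 37°C with shaking to OD600 0.5. Total RNA (4 μg) reverse-transcribed for qPCR of phoQ, arnB and PA4773, with rpsL as control. Expression is relative to untreated PAO1; triplicate biological repeats, each at least in duplicate.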

Pseudomonas aeruginosa [18] = test: Effect on arnB gene expression in Pseudomonas aeruginosa PAO1 at 2 ug/ml by quantitative PCR analysis; format: functional, organism-based; in short: as §4
Pseudomonas aeruginosa [19] = test: Effect on PA4773 gene expression in Pseudomonas aeruginosa PAO1 at 2 ug/ml by quantitative PCR analysis; format: functional, organism-based; in short: as §4
Pseudomonas aeruginosa [20] = test: Increase in phoQ gene expression in Pseudomonas aeruginosa isolate 19BR at 2 ug/ml by quantitative PCR analysis; format: functional, organism-based; in short: as §4
Pseudomonas aeruginosa [21] = test: Increase in arnB gene expression in Pseudomonas aeruginosa isolate 19BR at 2 ug/ml by quantitative PCR analysis; format: functional, organism-based; in short: as §4
Pseudomonas aeruginosa [22] = test: Increase in PA4773 gene expression in Pseudomonas aeruginosa isolate 19BR at 2 ug/ml by quantitative PCR analysis; format: functional, organism-based; in short: as §4
Pseudomonas aeruginosa [23] = test: Increase in phoQ gene expression in Pseudomonas aeruginosa isolate 213BR at 2 ug/ml by quantitative PCR analysis; format: functional, organism-based; in short: as §4
Pseudomonas aeruginosa [24] = test: Increase in arnB gene expression in Pseudomonas aeruginosa isolate 213BR at 2 ug/ml by quantitative PCR analysis; format: functional, organism-based; in short: as §4
Pseudomonas aeruginosa [25] = test: Increase in PA4773 gene expression in Pseudomonas aeruginosa isolate 213BR at 2 ug/ml by quantitative PCR analysis; format: functional, organism-based; in short: as §4
Pseudomonas aeruginosa [26] = test: Antimicrobial activity against Pseudomonas aeruginosa PAO1 assessed as outer membrane permeabilization by fluorescence spectrophotometer using NPN fluorescent probe; format: functional, organism-based
In short: (§5)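 Cells grown in cation-adjusted Mueller-Hinton broth with 0, 0.125 or 2 μg/ml polymyxin B (preincubation), subcultured 1:100 to mid-log, washed, resuspended to OD600 0.5 in 5 mM HEPES pH 7.2 with 5 μM CCCP. NPN 10 μM final added for baseline. Polymyxin B then added at 0.25–64 μg/ml final; fluorescence ex 350/em 420 nm.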

Pseudomonas aeruginosa [27] = test: Antimicrobial activity against Pseudomonas aeruginosa isolate 19BR assessed as outer membrane permeabilization by fluorescence spectrophotometer using NPN fluorescent probe; format: functional, organism-based; in short: as §5
Pseudomonas aeruginosa [28] = test: Antimicrobial activity against Pseudomonas aeruginosa isolate 9BR assessed as outer membrane permeabilization by fluorescence spectrophotometer using NPN fluorescent probe; format: functional, organism-based; in short: as §5
Pseudomonas aeruginosa [29] = test: Antimicrobial activity against Pseudomonas aeruginosa PAO1 assessed as outer membrane permeabilization at 4 ug/ml by fluorescence spectrophotometer using NPN fluorescent probe; format: functional, organism-based; in short: as §5
Pseudomonas aeruginosa [30] = test: Antimicrobial activity against Pseudomonas aeruginosa isolate 9BR assessed as outer membrane permeabilization at => […] ug/ml by fluorescence spectrophotometer using NPN fluorescent probe; format: functional, organism-based
Pseudomonas aeruginosa [31] = test: Antimicrobial activity against Pseudomonas aeruginosa isolate 19BR assessed as outer membrane permeabilization at => 8 ug/ml by fluorescence spectrophotometer using NPN fluorescent probe; format: functional, organism-based; in short: as §5
Pseudomonas aeruginosa [32] = test: Antimicrobial activity against Pseudomonas aeruginosa PAO1 assessed as outer membrane permeabilization at 0.125 ug/ml by fluorescence spectrophotometer using NPN fluorescent probe; format: functional, organism-based; in short: as §5
Pseudomonas aeruginosa [33] = test: Antimicrobial activity against 2 ug/ml compound pretreated Pseudomonas aeruginosa isolate 9BR assessed as outer membrane permeabilization at 8 ug/ml by fluorescence spectrophotometer using NPN fluorescent probe; format: functional, organism-based; in short: as §5
Pseudomonas aeruginosa [34] = test: Antimicrobial activity against 2 ug/ml compound pretreated Pseudomonas aeruginosa isolate 19BR assessed as outer membrane permeabilization at 8 ug/ml by fluorescence spectrophotometer using NPN fluorescent probe; format: functional, organism-based; in short: as §5
Pseudomonas aeruginosa [35] = test: Antimicrobial activity against Pseudomonas aeruginosa isolate 9BR assessed as inhibition of growth at 0.25 ug/ml after 24 hrs; format: functional, organism-based

## CO/N=C(\C(=O)N[C@@H]1C(=O)N2C(C(=O)[O-])=C(C[N+]3(C)CCCC3)CS[C@H]12)c1csc(N)n1 [CEFEPIME]
Pseudomonas aeruginosa [1]
  MIC: > 256 µg/mL
Pseudomonas aeruginosa [2]
  MIC: > 256 µg/mL
Pseudomonas aeruginosa [3]
  MIC: > 256 µg/mL

## CC(C)(O/N=C(\C(=O)N[C@@H]1C(=O)N2C(C(=O)[O-])=C(C[n+]3ccccc3)CS[C@H]12)c1csc(N)n1)C(=O)O [CEFTAZIDIME]
Pseudomonas aeruginosa [1]
  MIC: > 256 µg/mL
Pseudomonas aeruginosa [2]
  MIC: > 256 µg/mL
Pseudomonas aeruginosa [3]
  MIC: > 256 µg/mL

## O=C(O)c1cn(C2CC2)c2cc(N3CCNCC3)c(F)cc2c1=O [CIPROFLOXACIN]
Pseudomonas aeruginosa [1]
  MIC: > 32 µg/mL
Pseudomonas aeruginosa [2]
  MIC: > 32 µg/mL
Pseudomonas aeruginosa [3]
  MIC: > 32 µg/mL

## C[C@@H](O)[C@H]1C(=O)N2C(C(=O)O)=C(S[C@@H]3CN[C@H](C(=O)N(C)C)C3)[C@H](C)[C@H]12 [MEROPENEM]
Pseudomonas aeruginosa [1]
  MIC: > 32 µg/mL
Pseudomonas aeruginosa [2]
  MIC: > 32 µg/mL
Pseudomonas aeruginosa [3]
  MIC: > 32 µg/mL

## CCN1CCN(C(=O)N[C@@H](C(=O)N[C@@H]2C(=O)N3[C@@H]2SC(C)(C)[C@@H]3C(=O)O)c2ccccc2)C(=O)C1=O [PIPERACILLIN]
Pseudomonas aeruginosa [4]
  MIC: 96 µg/mL
Pseudomonas aeruginosa [5]
  MIC: 64 µg/mL
Pseudomonas aeruginosa [6]
  MIC: 96 µg/mL

## COLISTIN
Pseudomonas aeruginosa [7]
  MIC: 32 µg/mL
Pseudomonas aeruginosa [8]
  MIC: 4 µg/mL
Pseudomonas aeruginosa [9]
  MIC: 2 µg/mL
Pseudomonas aeruginosa [10]
  MIC: 32 µg/mL
Pseudomonas aeruginosa [11]
  MIC: 4 µg/mL
Pseudomonas aeruginosa [12]
  MIC: 32 µg/mL

## POLYMYXIN B
Pseudomonas aeruginosa [7]
  MIC: 64 µg/mL
Pseudomonas aeruginosa [8]
  MIC: 0.25 µg/mL
Pseudomonas aeruginosa [9]
  MIC: 0.5 µg/mL
Pseudomonas aeruginosa [10]
  MIC: 64 µg/mL
Pseudomonas aeruginosa [13]
  TIME: 6 h
Pseudomonas aeruginosa [14]
  TIME: 4 h
Pseudomonas aeruginosa [15]
  Activity: Dose-dependent effect
Pseudomonas aeruginosa [16]
  Activity: Dose-dependent effect
Pseudomonas aeruginosa [17]
  Activity: inactive
Pseudomonas aeruginosa [18]
  Activity: inactive
Pseudomonas aeruginosa [19]
  Activity: inactive
Pseudomonas aeruginosa [20]
  Activity: Active
Pseudomonas aeruginosa [21]
  Activity: Active
Pseudomonas aeruginosa [22]
  Activity: Active
Pseudomonas aeruginosa [23]
  Activity: Active
Pseudomonas aeruginosa [24]
  Activity: Active
Pseudomonas aeruginosa [25]
  Activity: Active
Pseudomonas aeruginosa [26]
  Activity: Dose-dependent effect
Pseudomonas aeruginosa [27]
  Activity: Dose-dependent effect
Pseudomonas aeruginosa [28]
  Activity: Dose-dependent effect
Pseudomonas aeruginosa [29]
  Activity: Active
Pseudomonas aeruginosa [30]
  Activity: Active
Pseudomonas aeruginosa [31]
  Activity: Active
Pseudomonas aeruginosa [32]
  Activity: Active
Pseudomonas aeruginosa [33]
  Activity: inactive
Pseudomonas aeruginosa [34]
  Activity: inactive
Pseudomonas aeruginosa [11]
  MIC: 8 µg/mL
Pseudomonas aeruginosa [12]
  MIC: 8 µg/mL
Pseudomonas aeruginosa [1]
  MIC: 4 µg/mL
Pseudomonas aeruginosa [2]
  MIC: 1.5 µg/mL
Pseudomonas aeruginosa [3]
  MIC: 1.5 µg/mL
Pseudomonas aeruginosa [35]
  inhibition: inactive
